Assay outcomes: PubChem BioAssay, The Scripps Research Institute Molecular Screening Center
The list is not random: actives were taken first. Their share in the collection is about 1.8%.
NPY2 pot ag – potentiators or agonists of human neuropeptide Y receptor Y2; activation, % at 3.6 µM; P49146; hit rate 0.45% among 220,000; cells expressing NPY-Y2, potentiator/agonist read-out; in the data active = activation above about 27%;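 also: cells stimulated with NPY near EC25 plus isoproterenol at EC100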
Target sequence (P49146 whole entry, looked up): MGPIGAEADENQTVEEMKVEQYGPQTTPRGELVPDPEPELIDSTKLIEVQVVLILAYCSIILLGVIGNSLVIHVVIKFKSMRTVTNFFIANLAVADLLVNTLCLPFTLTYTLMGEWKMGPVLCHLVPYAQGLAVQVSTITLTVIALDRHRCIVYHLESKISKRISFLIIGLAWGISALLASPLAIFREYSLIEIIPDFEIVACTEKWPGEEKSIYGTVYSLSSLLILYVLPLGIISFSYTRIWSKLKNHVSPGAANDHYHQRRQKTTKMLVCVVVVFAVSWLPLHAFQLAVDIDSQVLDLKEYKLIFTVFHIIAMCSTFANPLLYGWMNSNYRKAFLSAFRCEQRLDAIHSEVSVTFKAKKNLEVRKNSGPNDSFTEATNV
NPY Y1 blocker – antagonists of human neuropeptide Y receptor Y1; P25929; HEK293-CNG Y1 cells, membrane potential fluorescence; NPY at EC95, then isoproterenol; inhibition, % at 3.6 µM; hit rate 1% among 200,000; AID 1040;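 active = inhibition above the campaign mean inhibition of all tested compounds plus 3 SD, cut at about 20% in these data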
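Test system: HEK293 cells co-expressing NPY Y1 receptor and cyclic-nucleotide gated channel; Also added: NPY (25 nM), isoproterenol (1 µM), Ro 20-1724 (25 µM); Compound dosing: one concentration, 3.6 µM, in 0.4% DMSO; Timing: dye 3 h, compound 60 min room temperature, stimulation 45 min; Technique: Membrane-potential fluorescent dye readout.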
NPY1 pot ag – potentiators or agonists of human neuropeptide Y receptor Y1; hit rate 0.37% among 220,000; activation, % at 3.6 µM; NPY-Y1 expressing cells, potentiator/agonist activation; AID 1304; P25929; in the data active = activation above about 33%, passing the limit was not always enough;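 also: cells stimulated with NPY at EC10 then isoproterenol at EC100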
NPY-Y2 antag – blocks the human neuropeptide Y Y2 receptor | P49146 | NPY-Y2 expressing cells, antagonist mode | inhibition, % at 2.7 µM | hit rate 0.99% among 140,000; in the data active = inhibition above about 17%
NPY-Y1 antag ct – antagonizes human NPY-Y1, counter-screen to NPY-Y2 antagonists; shares compounds with NPY-Y2 antag; cell-based NPY-Y1 antagonism counterscreen; inhibition, % at 3.6 µM; hit rate 19% among 710; AID 1256; in the data active = inhibition above about 20%;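 also: cells challenged with NPY then isoproterenol with cAMP sensed through a CNG channel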
NPY2 antag conf – confirmation of human neuropeptide Y receptor Y2 antagonists; shares compounds with NPY-Y2 antag; HEK293 NPY-Y2 CNG channel, membrane potential fluorescence; inhibition, % at 2.8 µM; hit rate 32% among 710; AID 1257;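 active = mean inhibition of triplicate wells above the hit cutoff set in the primary screen, cut at about 17% in these data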
Large screens that a line does not name were inactive (follow-up assays come after a bar, where shown).

Cc1nc2cc(NC(=O)Nc3ccc(Br)cc3)ccc2o1	none (no result: NPY-Y2 antag)
OC(CCN1CCCCC1)(c1ccccc1)C1CCCCC1 (configuration not stated)	NPY-Y2 antag 20.3 | NPY-Y1 antag ct inactive | NPY2 antag conf inactive
O=C(COc1ccc(Cl)cc1Cl)N/N=C/CCc1ccccc1	NPY-Y2 antag 20.6 | NPY-Y1 antag ct inactive | NPY2 antag conf inactive
Cc1cc(C(=O)Nn2cnc3ccccc3c2=O)ccc1[N+](=O)[O-]	none (no result: NPY-Y2 antag)
COc1ccccc1C/C(N)=N/OC(=O)COc1ccccc1C	NPY-Y2 antag 28.5 | NPY-Y1 antag ct inactive | NPY2 antag conf inactive
Clc1ccc(CSc2nnc(-c3ccc4c(c3)OCO4)o2)cc1	NPY-Y2 antag 22.4 | NPY-Y1 antag ct 26.9 | NPY2 antag conf 29.7
CCc1cccc(CC)c1NC(=O)c1ccccc1CCc1ccccc1	NPY-Y2 antag 18.7 | NPY-Y1 antag ct 28.2 | NPY2 antag conf inactive
CN(C)S(=O)(=O)c1ccc(N2CCCC2)c(C(=O)NC(c2ccccc2)c2ccccc2)c1	NPY-Y2 antag 22.6 | NPY-Y1 antag ct inactive | NPY2 antag conf inactive
Nc1nc(CN2CCCCCC2)nc(Nc2ccccc2)n1	none
Cc1cccc(N=C(N2CCOCC2)P(=O)(N2CCOCC2)N2CCOCC2)c1	none
Cc1ccc(N2C(=O)CSC2c2ccc3c(c2)OCO3)cc1 (configuration not stated)	NPY-Y2 antag 18.0 | NPY-Y1 antag ct inactive | NPY2 antag conf inactive
Cc1cc(C)c2c(=O)[nH]c(SCC(=O)Nc3ccccc3)nc2n1	NPY-Y2 antag 18.7 | NPY-Y1 antag ct inactive | NPY2 antag conf inactive
CCN(CC)CCCN1C(=O)c2oc3ccccc3c(=O)c2C1c1cccc(OC)c1OC (configuration not stated)	NPY-Y2 antag 19.4 | NPY-Y1 antag ct inactive | NPY2 antag conf inactive
O=C(CSCc1c(Cl)cccc1Cl)Nc1ccccc1-c1ccccc1	NPY-Y2 antag 37.5 | NPY-Y1 antag ct inactive | NPY2 antag conf 24.1
COC(=O)c1sccc1NC(=O)/C=C/c1c(Cl)cccc1Cl	none
Cc1ccc(C(=O)/C=C\C(=O)c2ccc(C)cc2)cc1	NPY-Y2 antag 20.3 | NPY-Y1 antag ct 45.3 | NPY2 antag conf 110.6
O=C(CCCN1C(=O)c2cccc3cccc(c23)C1=O)NC1CCS(=O)(=O)C1 (configuration not stated)	none (no result: NPY-Y2 antag)
CCC(=O)NCCc1nc2cc(NC(=O)c3ccccc3OC)ccc2n1C	none
O=C(O)CNC(=S)N(Cc1ccccc1)Cc1cccs1	none (no result: NPY-Y2 antag)
COc1cccc(C2C(C(N)=O)=C(C)Nc3nc(-c4ccccc4Cl)nn32)c1 (configuration not stated)	NPY-Y2 antag 20.1 | NPY-Y1 antag ct inactive | NPY2 antag conf inactive
Cc1cc(C)c(NC(=O)COC(=O)CSc2ccc(Br)cc2C)c(C)c1	NPY-Y2 antag 17.6 | NPY-Y1 antag ct inactive | NPY2 antag conf inactive
COc1cccc(-c2nnc3sc(-c4ccc(C)cc4)nn23)c1	NPY-Y2 antag 26.3 | NPY-Y1 antag ct inactive | NPY2 antag conf inactive
O=C(/C=C/c1cccc(Cl)c1)c1nc2ccccc2[nH]1	NPY-Y2 antag 17.7 | NPY-Y1 antag ct inactive | NPY2 antag conf 33.6
Nc1ccc(Oc2ccc3nc(-c4ccccc4)c(-c4ccc([N+](=O)[O-])cc4)nc3c2)cc1	none
Cc1nnc(SC2CC(=O)N(c3ccccc3)C2=O)s1 (configuration not stated)	none
Cc1nc(C(=O)Nc2cccc(Cl)c2)nn1-c1cc(OC(C)C)c(Cl)cc1Cl	NPY-Y2 antag 17.2 | NPY-Y1 antag ct 20.2 | NPY2 antag conf inactive
Cc1cccc2cc(COC(=O)COc3ccccc3)c(=O)[nH]c12	none
Cc1nc(-c2ccccc2)sc1C(=O)CSc1ccc(Cl)cc1	NPY-Y2 antag 20.0 | NPY-Y1 antag ct inactive | NPY2 antag conf 25.1
Cc1ccccc1NC(=O)c1cccc2nc3ccccc3nc12	NPY-Y2 antag 19.0 | NPY-Y1 antag ct inactive | NPY2 antag conf inactive
CCOC(=O)C1(CCOc2ccccc2)CCN(Cc2ccncc2)CC1	none (no result: NPY-Y2 antag)
Cc1nn(C(C)C(=O)NNC(=S)Nc2ccc(F)cc2)c(C)c1[N+](=O)[O-] (configuration not stated)	none
CCOC(=O)N1CCC(NC(=O)CSCc2nc(-c3cccc(OC)c3)oc2C)CC1	NPY-Y2 antag 23.9 | NPY-Y1 antag ct inactive | NPY2 antag conf inactive
COCc1[nH]nc2c1C(c1ccsc1)C(C#N)=C(N)O2 (configuration not stated)	none
CCCCOc1ccc(C(=O)O)cc1	none
Cc1n[nH]c(=S)n1/N=C/c1ccccc1OCc1ccc(Cl)cc1Cl	NPY-Y2 antag 17.2 | NPY-Y1 antag ct 27.4 | NPY2 antag conf 54.3
COc1ccc(C)cc1NC(=O)CNc1ccccc1CN(C)C1CCCCC1	none (no result: NPY-Y2 antag)
Cc1nn(-c2ccccn2)c2nc(-c3cccs3)cc(C(=O)NCc3ccco3)c12	none
CC1=CC(C)(C)N(S(=O)(=O)c2ccc(C)cc2)c2cc(C)ccc21	none
CCOc1ccc(-n2c(SCC(=O)c3c(N)n(C)c(=O)n(C)c3=O)nnc2-c2cccnc2)cc1	none
COc1cc(Cl)cc2c1Sc1ccccc1/C2=C/CCN(C)C	none
CCCCCn1c2c(c(=N)c3ccccc31)CCC2	none (no result: NPY Y1 blocker, NPY-Y2 antag)
Cn1c(=O)c2c(n(Cc3ccccc3)c1=O)NC(=O)C2CC(=O)NCc1cccc(Cl)c1 (configuration not stated)	none
Cc1ccc(SCCC(=O)OCC(=O)Nc2ccc(S(N)(=O)=O)cc2)cc1	none (no result: NPY Y1 blocker, NPY-Y2 antag)
COc1ccc(/C=N/NC(=O)c2c(C)nnn2-c2nonc2N)cc1OC	none (no result: NPY-Y2 antag)
COc1ccc(CN2C(=O)c3ccccc3C2C(=O)NCC2CCCO2)c(OC)c1 (configuration not stated)	none
CC(=O)C1=C(C)N(CC2CC2)C(=O)N[C@H]1c1ccc(Br)cc1	none
O=C(OC(C(=O)NC1CCCC1)c1ccccn1)c1cccs1 (configuration not stated)	none
COc1ccc(CCNC(=O)C2CCN(Cc3nc(-c4ccccc4F)oc3C)CC2)cc1OC	none
Brc1ccc2c(c1)OCCOCCOc1cc(Br)ccc1OCCOCCOCCO2	NPY-Y2 antag 23.8 | NPY-Y1 antag ct inactive | NPY2 antag conf inactive
CCNc1ccc2noc3c2c1C(=O)c1ccccc1-3	NPY2 pot ag 49.4, NPY1 pot ag 71.6, NPY-Y2 antag 44.7 | NPY-Y1 antag ct inactive | NPY2 antag conf inactive
Nc1c2c(nc3sc4c(c13)CCCC4)CCCCCC2	NPY-Y2 antag 18.6 | NPY-Y1 antag ct inactive | NPY2 antag conf 17.8
C/C=C(\C)C(=O)OC1c2c(ccc3ccc(=O)oc23)OC(C)(C)C1OC(C)=O (configuration not stated)	none
CC(C)CCNC(=O)c1cccc(S(=O)(=O)N2CCc3ccccc32)c1	none
Cc1nc(SC2CC(=O)N(c3ccccc3)C2=O)nc2c1CCCC2 (configuration not stated)	NPY-Y2 antag 21.0 | NPY-Y1 antag ct inactive | NPY2 antag conf inactive
OC(CNCc1ccc(F)cc1)(c1ccc(F)cc1)c1ccc(F)cc1	NPY-Y2 antag 19.8 | NPY-Y1 antag ct inactive | NPY2 antag conf inactive
O=C(c1cc2sccc2n1Cc1ccccc1)N1CCc2ccccc21	NPY-Y2 antag 19.8 | NPY-Y1 antag ct inactive | NPY2 antag conf inactive
